B1: tRNA (parent)
chain: GUUCCGUUGGCGUAAUGGUAACGCGUCUCCCUCCUAAGGAGAAGACUGCGGGUUCGAGUCCCGUACGGAACG

This sample holds only a part of the variants without activity.

The variants in this data set derive from B1. Kind of data set: yeast fitness relative to wild type (ratio to wild type); higher = fitter; tRNA-Arg(CCU), competitive growth, 37 C, YPD. The gist of the method:
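A pool of Saccharomyces cerevisiae strains, each with a tRNA-Arg(CCU) gene variant at the native genomic locus, was competed in YPD at 37°C for 24 hours across six parallel replicates. The variants had been chemically synthesised at a 3% per-site mutation rate over 69 sites, and gene amplicons before and after competition were read by 100-nucleotide paired-end sequencing. Darwinian fitness relative to wild type rested on changes in genotype frequencies. Genotypes required ≥ 100 starting reads, and estimates < 0.5 were set to 0.5.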
Consider C4U C34G G41C G56C G58A G63C A65U, for which the yeast fitness was not above 0.5.

For the variant C4G G38A G67A, the yeast fitness is not above 0.5.

Take C4U C5A A36C A42G G52A: the yeast fitness was 0.578.

Take C4U G6A U13C U28C: the yeast fitness was 0.616.

Regarding C4G U35G A42C C66U, the yeast fitness is not above 0.5.

With C4U U19C A37U C62A, the yeast fitness is not above 0.5.

In the case of C4G U26A A57G, the yeast fitness was not above 0.5.

For the variant C4U G39C C46G C49G, the yeast fitness was not above 0.5.

As for C4G G38A, the yeast fitness came out at 0.692.

Take C4G G38C: the yeast fitness was determined as 0.763.

Turning to C4U C27A G51C, the yeast fitness amounted to 0.562.

C4G G58C C66U: the yeast fitness came out at 0.73.

As for C4U G12C A20G U47A C49U A57U C61A G68A, the yeast fitness was not above 0.5.

For C4U U26C G44A G52A C66U, the yeast fitness was not above 0.5.

On to C4U C30G A36U C55U, for which the yeast fitness was not above 0.5.

Turning to C4U G10A, the yeast fitness is 0.644.

C4U C33A G48C: the yeast fitness was not above 0.5.

As for C4U A40U G58C, the yeast fitness worked out at 0.734.

For C4U A21G C46A U54C, the yeast fitness worked out at 0.791.

Take C4U G12A U19C U26A: the yeast fitness is not above 0.5.

As to C4U U7A G39C, the yeast fitness was not above 0.5.

In the case of C4U G10A U28A, the yeast fitness is not above 0.5.

C4U U8G A20G U47G A57G: the yeast fitness was not above 0.5.

On to C4G U7C C22U C27A U59G, for which the yeast fitness was not above 0.5.

For the variant C4U C66A, the yeast fitness is 0.746.

On to C4U G25A A57U U59A, for which the yeast fitness was not above 0.5.

As for C4G U8C A37U A42C C66G, the yeast fitness is not above 0.5.

Regarding C4U G10C G48C C62A, the yeast fitness was not above 0.5.

With C4U C49U, the yeast fitness was determined as 0.989.

Consider C4U C49A, for which the yeast fitness was 0.787.

Turning to C4U A37G G39C C61U, the yeast fitness was not above 0.5.

On to C4G G18A C66U, for which the yeast fitness is 0.524.

Turning to C4U G39U, the yeast fitness came out at 0.834.

With C4U U16A A20U U35C G39C A42C C55G A70G, the yeast fitness is not above 0.5.

Take C4U A14G: the yeast fitness is 0.856.

In the case of C4U A42G G58A, the yeast fitness amounted to 0.717.

C4U A57U C61U: the yeast fitness stood at 0.605.

For C4U U8A C33U A36U A65C, the yeast fitness was not above 0.5.

With C4G U8C, the yeast fitness came out at 0.89.

Regarding C4U C24G U26A U28G A65U, the yeast fitness was not above 0.5.

In the case of C4U U7A A37C A40C G51A C55A G58A, the yeast fitness was not above 0.5.

Regarding C4G G25A U28C A36C C60U U64A C66U, the yeast fitness was not above 0.5.

As for C4U C11U C24A U47G, the yeast fitness was 0.557.

Take C4U C31U A37C: the yeast fitness was found to be 0.532.

Turning to C4U A14G A36C C46G C62U, the yeast fitness is not above 0.5.

As for C4U A65C, the yeast fitness was 0.873.

As for C4U A65G, the yeast fitness turned out to be 0.877.

Take C4U G10C A14C C27G: the yeast fitness came out at 0.546.

As for C4U C30G A36U C66A, the yeast fitness was not above 0.5.

Take C4U A21G C46A G68U: the yeast fitness worked out at 0.574.

As to C4U C24U C27A C60G G67C, the yeast fitness is not above 0.5.

With C4U G6A U8G C31U G63A, the yeast fitness was not above 0.5.

Take C4G U7G A20G A65U: the yeast fitness is not above 0.5.

As for C4U A42G U47C G58A, the yeast fitness was not above 0.5.

C4U A15U C30A A40G C66U: the yeast fitness stood at 0.6.

As for C4U G6A G9A U13C U28C, the yeast fitness is not above 0.5.

For C4G G25A C66A, the yeast fitness is not above 0.5.

In the case of C4G U19G A43U, the yeast fitness was not above 0.5.

Regarding C4U A20G C55U A65G, the yeast fitness is not above 0.5.

As to C4U U19A C30G A36C U47C, the yeast fitness was not above 0.5.

Consider C4U C31G A45C C49A, for which the yeast fitness is not above 0.5.

In the case of C4U G18A G23C C24G C46G U64G, the yeast fitness was not above 0.5.

In the case of C4U G41A, the yeast fitness was 1.02.

C4U A45C: the yeast fitness amounted to 0.939.

As to C4U A45G, the yeast fitness came to 0.856.

C4U C30U C34U: the yeast fitness is not above 0.5.

With C4U G17A A57U, the yeast fitness was not above 0.5.

C4G U7G G9A A20G C22A G41A: the yeast fitness is not above 0.5.

As to C4G G56A C66G, the yeast fitness is not above 0.5.

Consider C4U A57U, for which the yeast fitness turned out to be 0.635.

As to C4G U7A C22U, the yeast fitness is not above 0.5.

Regarding C4U A37U A43U, the yeast fitness was not above 0.5.

C4G G18C C24G C29G: the yeast fitness is not above 0.5.

As for C4U C33U G50C, the yeast fitness is not above 0.5.

Take C4G G51U: the yeast fitness was 0.654.

On to C4U A21G C46A, for which the yeast fitness worked out at 0.899.

On to C4U G17C C49G G50C, for which the yeast fitness amounted to 0.652.

Consider C4G G23C C55U A70U, for which the yeast fitness is not above 0.5.

In the case of C4U A42C A43C C49U A70C, the yeast fitness was not above 0.5.

For the variant C4U G56A, the yeast fitness worked out at 0.934.

Turning to C4U A36U A45C C61G A70C, the yeast fitness turned out to be 0.852.

Regarding C4U C11A A37C G67C, the yeast fitness was not above 0.5.

Take C4U C5G G41A U59C: the yeast fitness is not above 0.5.

As for C4U G18C C31U, the yeast fitness was not above 0.5.

In the case of C4U G10A A43U C55G G56A, the yeast fitness was not above 0.5.

Consider C4U A37C G41C, for which the yeast fitness was 0.577.

C4U C46G: the yeast fitness was found to be 0.981.

For the variant C4U C11U A15G C34U U54C C55U, the yeast fitness was found to be 0.501.

For the variant C4U C27A C31U A43U, the yeast fitness came out at 0.57.

As to C4G G56A, the yeast fitness was 0.927.

C4U A42C A45G C66A A69U: the yeast fitness is not above 0.5.

For C4U U8A U13C U35C C46A, the yeast fitness was not above 0.5.

With C4G G25A G51A, the yeast fitness was not above 0.5.

For C4U G6A C29G G41A C60A, the yeast fitness is not above 0.5.

Turning to C4U G17A, the yeast fitness came to 0.973.

Consider C4U G17A U19G A21G A43G, for which the yeast fitness turned out to be 0.554.

Take C4U C30A G63A: the yeast fitness amounted to 0.828.

In the case of C4G U7G C29A A65C, the yeast fitness was not above 0.5.

With C4U U8A G25C A43U C60G, the yeast fitness was not above 0.5.

In the case of C4U C5G A37C, the yeast fitness was not above 0.5.

Consider C4U G23C A36C C66U, for which the yeast fitness was not above 0.5.

For the variant C4U A37G, the yeast fitness stood at 0.875.

Take C4U G12A G67A: the yeast fitness is 0.674.

Turning to C4U U16C A36U C49U G58C C66U, the yeast fitness was not above 0.5.

Consider C4G U26A C27U A43G C55U C66U, for which the yeast fitness was not above 0.5.

In the case of C4G U8C C31G C33G G58C C60U A70C, the yeast fitness was not above 0.5.

With C4U G9C A69C, the yeast fitness came out at 0.594.

Regarding C4U C22G A57U G63C, the yeast fitness was not above 0.5.

As to C4G G68C, the yeast fitness was determined as 0.971.

On to C4G G68U, for which the yeast fitness was determined as 0.865.

Take C4G U8G C27G: the yeast fitness is 0.567.

Turning to C4U A36U G41C C55U U64C, the yeast fitness turned out to be 0.587.

For the variant C4U A14G A21G C49U, the yeast fitness was 0.677.

In the case of C4U U19C A36G G39A G67A, the yeast fitness is not above 0.5.

C4U A15G C33A U59C C60U: the yeast fitness was not above 0.5.

Turning to C4U A43G, the yeast fitness is 1.

Consider C4U A15G C22U G44C, for which the yeast fitness was not above 0.5.

C4U A45C G51A: the yeast fitness was found to be 0.501.

Turning to C4U A36C C61A, the yeast fitness amounted to 0.705.

In the case of C4U U26A A45C, the yeast fitness worked out at 0.53.

Turning to C4U G25A C34G G52U, the yeast fitness is not above 0.5.

For C4G U7C C27A C66A A70U, the yeast fitness is not above 0.5.

In the case of C4G G23C, the yeast fitness was 0.587.

On to C4G G41A A43C, for which the yeast fitness is not above 0.5.

Turning to C4U C11U C33U C62A, the yeast fitness is not above 0.5.

For the variant C4U C30A U53C A70C, the yeast fitness was not above 0.5.

For the variant C4U C11G C29U, the yeast fitness is not above 0.5.

Turning to C4U A40G A43U C55G, the yeast fitness is 0.584.

For C4G U16A A21C C24G A37U C55U, the yeast fitness is not above 0.5.

On to C4U A36G G39A, for which the yeast fitness is 0.679.

On to C4U C24G U26A U28G U32A, for which the yeast fitness is not above 0.5.

For C4U A20G C61A, the yeast fitness stood at 0.512.

Take C4U C5G C66U: the yeast fitness stood at 0.564.

With C4U U16A A40C C55U C61A C66A, the yeast fitness came out at 0.528.

In the case of C4U A15C C30G C49U A69C A70G, the yeast fitness is not above 0.5.

Take C4G U8G C24A C31G G50A: the yeast fitness was 0.594.

Regarding C4U A42U, the yeast fitness was 0.944.

For the variant C4G U16C A36U, the yeast fitness was not above 0.5.

C4G G41U C61A C66U: the yeast fitness was not above 0.5.

On to C4U A14U C46U, for which the yeast fitness was found to be 0.577.

For C4U C29U C31A C55U A57C, the yeast fitness was not above 0.5.

On to C4G U19C C29A C33G A45C, for which the yeast fitness was not above 0.5.

For C4U C27U U54A, the yeast fitness is not above 0.5.

For C4U A36G C61U, the yeast fitness was found to be 0.73.

With C4G U26A C27U A43G C55U C62U, the yeast fitness worked out at 0.589.

Take C4U C34U: the yeast fitness came to 0.737.

With C4U C34G, the yeast fitness is 0.768.

Turning to C4U U26C A36C A37G U64A A70C, the yeast fitness is not above 0.5.

As to C4U G67U, the yeast fitness is 0.782.

For the variant C4U A14U G50C G51C G56A, the yeast fitness was not above 0.5.

With C4U C30A C62U, the yeast fitness turned out to be 0.792.

Regarding C4U A21G A70U, the yeast fitness was determined as 0.78.

With C4G U7C C27A A70U, the yeast fitness is not above 0.5.

As for C4G U8C U16A A21C C24G A37U C55U C62U A69U, the yeast fitness is not above 0.5.

On to C4U G17C C49A, for which the yeast fitness was determined as 0.55.

Consider C4G U7G A36C, for which the yeast fitness was not above 0.5.

Regarding C4U C5G C29G C31G A37U C66A, the yeast fitness is not above 0.5.

Take C4U C24A U59G C62U A70G: the yeast fitness was not above 0.5.

For C4U C11U C30G G68C, the yeast fitness was 0.593.

With C4U G23C A36C, the yeast fitness stood at 0.597.

On to C4U G50C G51C G56A, for which the yeast fitness is not above 0.5.

As to C4U A45U G68C, the yeast fitness is 0.7.

Regarding C4U C5G C11U C29U U32A C33U G67U A70G, the yeast fitness was not above 0.5.

As for C4U C30A G50U, the yeast fitness was found to be 0.715.

For C4U A20U C22G, the yeast fitness was found to be 0.54.

For C4G U7A U19C A20C C55A G68C, the yeast fitness was not above 0.5.

Consider C4U C34G A69C, for which the yeast fitness worked out at 0.664.

The values are drawn from the RNAGym collection of RNA variant scans (doi:10.1126/science.aae0568).
